The source made the active and inactive calls. No cut-off for these calls is given here.
Columns and labels:
[1] = system: Severe acute respiratory syndrome-related coronavirus; assay: Inhibition of N7-MTase activity of N-terminal His6-tagged SARS-CoV nsp14 expressed in Escherichia coli using GpppAC4 and [3H]SAM as substrate at 50 uM preincubated with enzyme followed by substrate addition and measured after 30 mins by filter binding assay
Outline: (§1)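 Filter binding assay in 40 mM Tris-HCl pH 8.0, 1 mM DTT, 1 mM MgCl2, 2 µM SAM, 0.1 µM 3H-SAM and 0.7 µM GpppAC4 RNA. Enzyme is nsp14 (50 nM), hRNMT (50 nM) or vaccinia D1–D12 (41 U). Compound is at 50 µM with 5% final DMSO. Reactions run 30 min at 30 °C, are stopped by ice-cold water dilution, and 3H on DEAE filters is counted. Percent inhibition is relative to a 5% DMSO control, mean of three experiments.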

Orthopoxvirus vaccinia [2] = assay: Inhibition of N7-MTase activity of Vaccinia virus mRNA capping enzyme D1/D12 complex using GpppAC4 and [3H]SAM as substrate at 50 uM preincubated with enzyme followed by substrate addition and measured after 30 mins by filter binding assay; outline: as §1
[3] = target: RNA-N7 MTase (mRNA cap guanine-N(7) methyltransferase) (Homo sapiens, UniProt O43148); assay: Inhibition of N-terminal His6-tagged human RNA-N7 MTase expressed in Escherichia coli using GpppAC4 and [3H]SAM as substrate at 50 uM preincubated with enzyme followed by substrate addition and measured after 30 mins by filter binding assay; settings: probe GpppAC4 and [3H]SAM; outline: as §1
RNA-N7 MTase (mRNA cap guanine-N(7) methyltransferase), sequence (O43148 whole entry): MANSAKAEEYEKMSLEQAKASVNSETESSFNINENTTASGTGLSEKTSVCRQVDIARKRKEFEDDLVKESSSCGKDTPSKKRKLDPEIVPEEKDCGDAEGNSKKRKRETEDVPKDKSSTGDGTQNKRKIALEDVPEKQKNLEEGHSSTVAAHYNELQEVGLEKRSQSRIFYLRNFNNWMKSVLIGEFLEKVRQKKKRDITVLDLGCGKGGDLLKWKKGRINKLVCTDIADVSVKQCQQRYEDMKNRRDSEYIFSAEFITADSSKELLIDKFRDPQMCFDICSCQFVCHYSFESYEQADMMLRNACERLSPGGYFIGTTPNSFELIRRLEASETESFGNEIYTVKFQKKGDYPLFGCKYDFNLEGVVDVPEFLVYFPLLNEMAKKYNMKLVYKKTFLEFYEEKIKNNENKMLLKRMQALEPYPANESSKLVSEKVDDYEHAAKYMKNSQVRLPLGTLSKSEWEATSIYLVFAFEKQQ

[4] = Inhibition of N7-MTase activity of N-terminal His6-tagged SARS-CoV nsp14 expressed in Escherichia coli using GpppAC4 and [3H]SAM as substrate preincubated with enzyme followed by substrate addition and measured after 30 mins by filter binding assay; design: species or system Severe acute respiratory syndrome-related coronavirus
Outline: (§2)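 Dose-response filter binding assay with nsp14 or hRNMT (each 50 nM) pre-incubated with increasing compound concentrations (5% final DMSO). Then 0.7 µM GpppAC4, 2 µM SAM and 0.1 µM 3H-SAM are added in Tris pH 8.0/DTT/MgCl2, 30 min at 30 °C. IC50 is taken from a Hill slope fit, mean of three independent experiments.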

[5] = target: mRNA cap guanine-N(7) methyltransferase (Homo sapiens, UniProt O43148); assay: Inhibition of N-terminal His6-tagged human RNA-N7 MTase expressed in Escherichia coli using GpppAC4 and [3H]SAM as substrate preincubated with enzyme followed by substrate addition and measured after 30 mins by filter binding assay; outline: as §2
mRNA cap guanine-N(7) methyltransferase, sequence (O43148 whole entry): as above

[6] = system: Severe acute respiratory syndrome-related coronavirus; assay: Binding affinity to SARS-CoV nsp14 assessed as increase in melting temperature at 1 mM at pH 7.5 by differential scanning fluorimetry
Outline: (§3)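 Purified SARS-CoV nsp14 (5 µM) in 20 mM HEPES pH 7.5, 150 mM NaCl and 1X SYPRO orange, with 1 mM compound (DMSO stock; SAM and sinefungin from water). Protein is mixed with compound before dye is added. Fluorescence is read from 20 to 95 °C at 0.2 °C/min. Tm comes from curve fitting, and ΔTm is taken against a 5% DMSO control.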

[7] = system: Severe acute respiratory syndrome-related coronavirus; assay: Binding affinity to SARS-CoV nsp14 assessed as melting temperature at 1 mM at pH 7.5 by differential scanning fluorimetry; outline: as §3
[8] = system: Severe acute respiratory syndrome-related coronavirus; assay: Inhibition of 2'-O-MTase activity of SARS-CoV nsp10/16 complex at 200 uM
Zika virus = assay: Inhibition of 2'-O-methyltransferase in Zika virus at 200 uM
West Nile virus = assay: Inhibition of 2'-O-methyltransferase in West-Nile virus at 200 uM
Dengue virus = assay: Inhibition of 2'-O-methyltransferase in Dengue virus at 200 uM
Orthopoxvirus vaccinia [9] = assay: Inhibition of 2'-O-methyltransferase activity of Vaccinia virus VP39 at 200 uM

Nc1ncnc2c1ncn2[C@@H]1OC(CN(CCO[C@@H]2[C@H](O)C(CO)O[C@H]2n2cnc3c(N)ncnc32)S(=O)(=O)c2ccc([N+](=O)[O-])cc2)[C@@H](O)[C@H]1O (single isomer, unassigned) gave an inhibition [1] of 88.6%, an inhibition (Orthopoxvirus vaccinia [2]) of 49.8% and an inhibition at 0.5 h, 50 µM [3] of 66%. The IC50 [4] was 2.6 µM, the IC50 [5] was over 500 µM and the ΔTm [6] was 4.6 °C. The Tm [7] was over 40 °C, the inhibition [8] was “inactive” and the inhibition (Zika virus) was “inactive”. The inhibition (West Nile virus) was “inactive”, the inhibition (Dengue virus) was “inactive” and the inhibition (Orthopoxvirus vaccinia [9]) was “inactive”.
In the case of NC(=O)[C@@H](N)CCN(CCO[C@@H]1[C@H](O)[C@@H](CO)O[C@H]1n1cnc2c(N)ncnc21)C[C@H]1O[C@@H](n2cnc3c(N)ncnc32)[C@H](O)[C@@H]1O, the inhibition [1] is reported as 13.1%, the inhibition (Orthopoxvirus vaccinia [2]) is reported as 53.2% and the inhibition at 0.5 h, 50 µM [3] is reported as 12.2%. The inhibition [8] was “inactive”, the inhibition (Zika virus) was “inactive” and the inhibition (West Nile virus) was “inactive”. For the same compound, the inhibition (Dengue virus) was “inactive” and the inhibition (Orthopoxvirus vaccinia [9]) was “inactive”.
For Nc1ncnc2c1ncn2[C@@H]1O[C@H](CN(CCCC(=O)O)CCO[C@@H]2[C@H](O)[C@@H](CO)O[C@H]2n2cnc3c(N)ncnc32)[C@@H](O)[C@H]1O, the inhibition [1] was 43%, the inhibition (Orthopoxvirus vaccinia [2]) was “inactive” and the inhibition [8] was “inactive”. The inhibition (Zika virus) was “inactive”, the inhibition (West Nile virus) was “inactive” and the inhibition (Dengue virus) was “inactive”. For the same compound, the inhibition (Orthopoxvirus vaccinia [9]) was “inactive”.
With COc1cc([N+](=O)[O-])ccc1S(=O)(=O)N(CCO[C@@H]1[C@H](O)C(CO)O[C@H]1n1cnc2c(N)ncnc21)CC1O[C@@H](n2cnc3c(N)ncnc32)[C@H](O)[C@@H]1O (single isomer, unassigned) the inhibition [1] was 47.6%, the inhibition (Orthopoxvirus vaccinia [2]) was 5.3% and the inhibition at 0.5 h, 50 µM [3] was 44.2%. The IC50 [4] was 70.4 µM, the IC50 [5] was 169 µM and the ΔTm [6] was 4.6 °C. The Tm [7] was over 40 °C, the inhibition [8] was “inactive” and the inhibition (Zika virus) was “inactive”. The inhibition (West Nile virus) was “inactive”, the inhibition (Dengue virus) was “inactive” and the inhibition (Orthopoxvirus vaccinia [9]) was “inactive”.
For Nc1ncnc2c1ncn2[C@@H]1OC(CN(CCCc2ccccc2)CCO[C@@H]2[C@H](O)C(CO)O[C@H]2n2cnc3c(N)ncnc32)[C@@H](O)[C@H]1O (single isomer, unassigned), the inhibition [1] was 38.4%, the inhibition (Orthopoxvirus vaccinia [2]) was 11.6% and the inhibition at 0.5 h, 50 µM [3] was 23.1%. For the same compound, the IC50 [4] was 55.5 µM, the IC50 [5] was over 500 µM and the ΔTm [6] was 4.6 °C. The Tm [7] was over 40 °C, the inhibition [8] was “inactive” and the inhibition (Zika virus) was “inactive”. For the same compound, the inhibition (West Nile virus) was “inactive”, the inhibition (Dengue virus) was “inactive” and the inhibition (Orthopoxvirus vaccinia [9]) was “inactive”.
Work on COc1ccc(S(=O)(=O)N(CCO[C@@H]2[C@H](O)C(CO)O[C@H]2n2cnc3c(N)ncnc32)CC2O[C@@H](n3cnc4c(N)ncnc43)[C@H](O)[C@@H]2O)c([N+](=O)[O-])c1 (single isomer, unassigned) yielded an inhibition [1] of 96.6%, an inhibition (Orthopoxvirus vaccinia [2]) of 4.6% and an inhibition at 0.5 h, 50 µM [3] of 31.8%. It also gave an IC50 [4] of 3.9 µM, an IC50 [5] of over 500 µM and a ΔTm [6] of 4.6 °C. The Tm [7] was over 40 °C, the inhibition [8] was “inactive” and the inhibition (Zika virus) was “inactive”. The inhibition (West Nile virus) was “inactive”, the inhibition (Dengue virus) was “inactive” and the inhibition (Orthopoxvirus vaccinia [9]) was “inactive”.
With Nc1ncnc2c1ncn2[C@@H]1O[C@H](CN(CCO[C@@H]2[C@H](O)[C@@H](CO)O[C@H]2n2cnc3c(N)ncnc32)CC[C@H](N)C(=O)O)[C@@H](O)[C@H]1O the inhibition [1] was 72%, the inhibition (Orthopoxvirus vaccinia [2]) was 85.8% and the inhibition at 0.5 h, 50 µM [3] was 77.4%. For the same compound, the IC50 [4] was 40.6 µM, the IC50 [5] was 10.9 µM and the inhibition [8] was “inactive”. The inhibition (Zika virus) was “inactive”, the inhibition (West Nile virus) was “inactive” and the inhibition (Dengue virus) was “inactive”. For the same compound, the inhibition (Orthopoxvirus vaccinia [9]) was “inactive”.
In the case of CCCCN(CCO[C@@H]1[C@H](O)[C@@H](CO)O[C@H]1n1cnc2c(N)ncnc21)C[C@H]1O[C@@H](n2cnc3c(N)ncnc32)[C@H](O)[C@@H]1O, the inhibition [1] is reported as “inactive”, the inhibition (Orthopoxvirus vaccinia [2]) is reported as “inactive” and the inhibition at 0.5 h, 50 µM [3] is reported as 27.5%. For the same compound, the inhibition [8] was “inactive”, the inhibition (Zika virus) was “inactive” and the inhibition (West Nile virus) was “inactive”. For the same compound, the inhibition (Dengue virus) was “inactive” and the inhibition (Orthopoxvirus vaccinia [9]) was “inactive”.
In the case of Nc1ncnc2c1ncn2[C@@H]1OC(CN(CCO[C@@H]2[C@H](O)C(CO)O[C@H]2n2cnc3c(N)ncnc32)Cc2ccc(Cl)c([N+](=O)[O-])c2)[C@@H](O)[C@H]1O (single isomer, unassigned), the inhibition [1] is reported as 94%, the inhibition (Orthopoxvirus vaccinia [2]) is reported as 4.3% and the IC50 [4] is reported as 2.4 µM. The ΔTm [6] was 4.6 °C, the Tm [7] was over 40 °C and the inhibition [8] was “inactive”. The inhibition (Zika virus) was “inactive”, the inhibition (West Nile virus) was “inactive” and the inhibition (Dengue virus) was “inactive”. The inhibition (Orthopoxvirus vaccinia [9]) was “inactive”.
With COC(=O)CCCN(CCO[C@@H]1[C@H](O)[C@@H](CO)O[C@H]1n1cnc2c(N)ncnc21)C[C@H]1O[C@@H](n2cnc3c(N)ncnc32)[C@H](O)[C@@H]1O the inhibition [1] was “inactive”, the inhibition (Orthopoxvirus vaccinia [2]) was 69.2% and the inhibition at 0.5 h, 50 µM [3] was 32.8%. The inhibition [8] was “inactive”, the inhibition (Zika virus) was “inactive” and the inhibition (West Nile virus) was “inactive”. For the same compound, the inhibition (Dengue virus) was “inactive” and the inhibition (Orthopoxvirus vaccinia [9]) was “inactive”.
Compound Nc1ncnc2c1ncn2[C@@H]1OC(CN(CCO[C@@H]2[C@H](O)C(CO)O[C@H]2n2cnc3c(N)ncnc32)Cc2ccc(Cl)cc2)[C@@H](O)[C@H]1O (single isomer, unassigned) has an inhibition [1] of 75.9%, an inhibition (Orthopoxvirus vaccinia [2]) of 4.5% and an inhibition at 0.5 h, 50 µM [3] of 14.7%. It also gave an IC50 [4] of 9.9 µM, a ΔTm [6] of 4.6 °C and a Tm [7] of over 40 °C. For the same compound, the inhibition [8] was “inactive”, the inhibition (Zika virus) was “inactive” and the inhibition (West Nile virus) was “inactive”. The inhibition (Dengue virus) was “inactive” and the inhibition (Orthopoxvirus vaccinia [9]) was “inactive”.
Nc1ncnc2c1ncn2[C@@H]1OC(CN(CCO[C@@H]2[C@H](O)C(CO)O[C@H]2n2cnc3c(N)ncnc32)S(=O)(=O)c2ccc(Cl)cc2)[C@@H](O)[C@H]1O (single isomer, unassigned) gave an inhibition [1] of 96.2%, an inhibition (Orthopoxvirus vaccinia [2]) of 19.7% and an inhibition at 0.5 h, 50 µM [3] of 20.2%. The IC50 [4] was 1.5 µM, the ΔTm [6] was 4.6 °C and the Tm [7] was over 40 °C. For the same compound, the inhibition [8] was “inactive”, the inhibition (Zika virus) was “inactive” and the inhibition (West Nile virus) was “inactive”. The inhibition (Dengue virus) was “inactive” and the inhibition (Orthopoxvirus vaccinia [9]) was “inactive”.
In the case of COC(=O)[C@@H](N)CCN(CCO[C@@H]1[C@H](O)[C@@H](CO)O[C@H]1n1cnc2c(N)ncnc21)C[C@H]1O[C@@H](n2cnc3c(N)ncnc32)[C@H](O)[C@@H]1O, the inhibition [1] is reported as 30.6%, the inhibition (Orthopoxvirus vaccinia [2]) is reported as 32.1% and the inhibition at 0.5 h, 50 µM [3] is reported as 33.2%. The inhibition [8] was “inactive”, the inhibition (Zika virus) was “inactive” and the inhibition (West Nile virus) was “inactive”. The inhibition (Dengue virus) was “inactive” and the inhibition (Orthopoxvirus vaccinia [9]) was “inactive”.
For Nc1ncnc2c1ncn2[C@@H]1OC(CN(CCO[C@@H]2[C@H](O)C(CO)O[C@H]2n2cnc3c(N)ncnc32)S(=O)(=O)c2ccc(C(F)(F)F)cc2[N+](=O)[O-])[C@@H](O)[C@H]1O (single isomer, unassigned), the inhibition [1] was 94.6%, the inhibition (Orthopoxvirus vaccinia [2]) was 10.1% and the inhibition at 0.5 h, 50 µM [3] was 23.3%. It also gave an IC50 [4] of 5.7 µM, an IC50 [5] of 276 µM and a ΔTm [6] of 4.6 °C. For the same compound, the Tm [7] was over 40 °C, the inhibition [8] was “inactive” and the inhibition (Zika virus) was “inactive”. For the same compound, the inhibition (West Nile virus) was “inactive”, the inhibition (Dengue virus) was “inactive” and the inhibition (Orthopoxvirus vaccinia [9]) was “inactive”.
Work on Nc1ncnc2c1ncn2[C@@H]1O[C@H](CSCC[C@H](N)C(=O)O)[C@@H](O)[C@H]1O yielded a ΔTm [6] of 6.5 °C.
Nc1ncnc2c1ncn2[C@@H]1O[C@H](CNCCO[C@@H]2[C@H](O)[C@@H](CO)O[C@H]2n2cnc3c(N)ncnc32)[C@@H](O)[C@H]1O gave an inhibition [1] of 31%, an inhibition (Orthopoxvirus vaccinia [2]) of 20.3% and an inhibition at 0.5 h, 50 µM [3] of 35.2%. For the same compound, the inhibition [8] was “inactive”, the inhibition (Zika virus) was “inactive” and the inhibition (West Nile virus) was “inactive”. The inhibition (Dengue virus) was “inactive” and the inhibition (Orthopoxvirus vaccinia [9]) was “inactive”.
Nc1ncnc2c1ncn2[C@@H]1O[C@H](C[C@@H](N)CC[C@H](N)C(=O)O)[C@@H](O)[C@H]1O [SINEFUNGIN] gave an inhibition [1] of 98.3%, an inhibition (Orthopoxvirus vaccinia [2]) of 99.8% and an inhibition at 0.5 h, 50 µM [3] of 99.8%. The IC50 [4] was 0.36 µM, the IC50 [5] was under 0.05 µM and the ΔTm [6] was 4.4 °C.

Reference: ChEMBL document CHEMBL4765355, “Synthesis of adenine dinucleosides SAM analogs as specific inhibitors of SARS-CoV nsp14 RNA cap guanine-N7-methyltransferase” (Eur J Med Chem, 2020)
